In ChEMBL document CHEMBL1123375, “Carbocyclic puromycin: synthesis and inhibition of protein biosynthesis” (1986):
Converted amounts (≈) assume the structure as drawn.

Key:
[1] = test system: Escherichia coli; test: Substrate efficiency was evaluated by using peptidyl transferase assay against Escherichia coli ribosome system; type: functional
In short: (§1)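 Ac-[14C]-L-Phe-tRNA (21 pmol) prebound 8 min at 28°C to washed E. coli ribosomes (2.78 A260 units) with poly(U), 1.50 mM GTP, FWR, 20 mM Mg(OAc)2, 130 mM Tris-HCl pH 7.5, 130 mM NH4Cl. Reaction started with puromycin compound in water, run for timed intervals, then stopped with NaOH. Ethyl acetate-extracted product counted, blank-corrected. Km and Vmax by Wilkinson analysis, triplicates.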

[2] = test system: Escherichia coli; test: (§2) Kinetic constant was evaluated by using peptidyl transferase assay against Escherichia coli ribosome system; in short: as §1
[3] = species on record: Rattus norvegicus; test: Ratio of kinetic parameter Vmax to that of Km in Rat liver ribosome; parameters: unit not given here
In short: (§3)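 Ac-[3H]-L-Phe-tRNA (22 pmol) prebound 60 min at 37°C to rat liver ribosomes (4.0 A260 units) with poly(U), 1.6 mM GTP, FWR, 15 mM Mg(OAc)2, 100 mM Tris-HCl pH 7.5, 100 mM NH4Cl. Mixture added to puromycin compound, 37°C for varying times. Product extracted into ethyl acetate and counted. Km and Vmax by Wilkinson analysis.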

[4] = Compound was evaluated for the cytotoxicity by using P-388 in vitro assay against P-388 mouse lymphoid leukemia cells in 4 mL of Fischer's medium with 10% horse serum.; type: functional; details: P388, read-out: ED50 (the source's name)
In short: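 Twofold dilution series in duplicate tubes, each seeded with 4×10^5 cells, incubated 72 h at 37°C, stoppered and held at a 30° angle without agitation, rotated twice daily. Growth read by hemocytometer count, inoculum subtracted. Percent inhibition calculated against controls, ED50 derived from this.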

[5] = test system: Escherichia coli; test: as §2; type: functional; in short: as §1
[6] = species on record: Rattus norvegicus; test: (§4) Kinetic constant was evaluated by using peptidyl transferase assay against Rat liver ribosome system; in short: as §3
[7] = species on record: Rattus norvegicus; test: Substrate efficiency of the compound was evaluated by using peptidyl transferase assay against Rat liver ribosome system; type: functional; in short: as §3
[8] = test system: Escherichia coli; test: Ratio of kinetic parameter Vmax to that of Km in Escherichia coli ribosome system; parameters: unit not given here; in short: as §1
[9] = species on record: Rattus norvegicus; test: Substrate efficiency was evaluated by using peptidyl transferase assay against Rat liver ribosome system.; type: functional; in short: as §3
[10] = species on record: Rattus norvegicus; test: as §4; type: functional; in short: as §3
[11] = species on record: Rattus norvegicus; test: Substrate efficiency was evaluated by using peptidyl transferase assay against Rat liver ribosome system; type: functional; in short: as §3

SMILES | Efficiency [1] | Vmax [2] | Ratio [3] | EC50 [4] | Km [5] | Km [6] | Vmax [6] | Efficiency [7] | Ratio [8] | Km [2] | Efficiency [9] | Km [10] | Efficiency [11]
COc1ccc(CC(N)C(=O)N[C@H]2[C@@H](O)[C@H](n3cnc4c(N(C)C)ncnc43)O[C@@H]2C)cc1 (stereo partly specified) | 81% | 1890 c.p.m. | 23300 | 0.3 µg/mL (≈ 0.659 µM) | 230 µM | 610 µM | 14200 c.p.m. | 42% | 8220 |  |  |  | 
COc1ccc(CC(N)C(=O)N[C@@H]2CC[C@@H](n3cnc4c(N(C)C)ncnc43)[C@@H]2O)cc1 (stereo partly specified) | 34% | 644 c.p.m. | 3160 | 0.8 µg/mL (≈ 1.82 µM) |  | 276 µM | 871 c.p.m. |  | 3420 | 188 µM | 5.7% |  | 
COc1ccc(C[C@H](N)C(=O)N[C@H]2[C@@H](O)[C@H](n3cnc4c(N(C)C)ncnc43)O[C@@H]2CO)cc1 [PUROMYCIN] | 100% | 1890 c.p.m. | 55700 | 0.3 µg/mL (≈ 0.636 µM) | 186 µM |  | 14200 c.p.m. |  | 10200 |  |  | 255 µM | 100%
COc1ccc(CC(N)C(=O)N[C@@H]2[C@@H](CO)C[C@@H](n3cnc4c(N(C)C)ncnc43)[C@@H]2O)cc1 (stereo partly specified) | 45% | 850 c.p.m. | 12400 | 0.3 µg/mL (≈ 0.639 µM) | 187 µM | 300 µM | 3720 c.p.m. |  | 4540 |  |  |  | 22%
